The values below come from ChEMBL document CHEMBL1145178, “Exploring the role of different drug transport routes in permeability screening” (J Med Chem, 2005).

Data set [1] is described as follows: Fraction absorbed in human intestine after oral administration compound was measured. It is filed as ADME, tissue-based.
Data set [2] can be described thus: Permeability Coefficient in 2/4/A1 cell model. The class given is ADME, cell-based, Homo sapiens.
Data set [3] in a line: Permeability Coefficient in Caco-2 cell culture model. It is filed as ADME, cell-based. Particulars: human.
Data set [4] in a line: Permeability Coefficient in hexadecane membranes model. The class given is ADME, cell membranes. Particulars: not told. The method in brief: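 Hexadecane (5% v/v in hexane) was loaded onto 0.4 µm polycarbonate filters, and the hexane was evaporated for ≥1 h at RT. Drug in HBSS/25 mM HEPES pH 7.4 was placed donor side, with pH 7.4 buffer receiver side, at 37°C and 500 rpm stirring. Receiver sampled over 10–120 min.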

The species named for data set [5] is Homo sapiens.

The structures appear in SMILES notation. Where a SMILES comes first, the peptide text is derived from it.

As for `O=C(O)c1cc(/N=N/c2ccc(O)c(C(=O)O)c2)ccc1O` [OLSALAZINE], the Fa in data set [1] was 3%. Besides, the Papp is 4.5 ×10⁻⁶ cm/s in data set [2], 0.05 ×10⁻⁶ cm/s in data set [3] and 12 ×10⁻⁶ cm/s in data set [4].
Regarding `COCCc1ccc(OCC(O)CNC(C)C)cc1` (configuration not stated) [METOPROLOL], the results for the Papp in data set [2] and in data set [4] were 190 ×10⁻⁶ cm/s and 8.6 ×10⁻⁶ cm/s, respectively.
As to `OC[C@@H](O)[C@@H](O)[C@H](O)[C@H](O)CO` [MANNITOL], the Papp was 11 ×10⁻⁶ cm/s in data set [2] and 0.17 ×10⁻⁶ cm/s in data set [4].
Regarding `CC(C)NCC(O)COc1cccc2ccccc12` (configuration not stated) [PROPRANOLOL], the Fa in data set [1] is 100%. Also, the Papp stood at 240 ×10⁻⁶ cm/s in data set [2], 204 ×10⁻⁶ cm/s in data set [3] and 58 ×10⁻⁶ cm/s in data set [4].
For `Nc1nc2c(ncn2COCCO)c(=O)[nH]1` [ACYCLOVIR], in data set [1], the Fa is 19%. In addition, the values for the Papp in data set [2], in data set [3] and in data set [5] were 8.2 ×10⁻⁶ cm/s, 0.38 ×10⁻⁶ cm/s and 0.034 cm/s · 10E6, respectively.
In turn, `CCN1CCCC1CNC(=O)c1cc(S(N)(=O)=O)ccc1OC` (configuration not stated) [SULPIRIDE] yielded a Fa in data set [1] of 30%. In data set [2], this compound returned a Papp of 11 ×10⁻⁶ cm/s.
Consider `CN(Cc1cnc2nc(N)nc(N)c2n1)c1ccc(C(=O)NC(CCC(=O)O)C(=O)O)cc1` (single isomer, unassigned) [METHOTREXATE], for which the Fa in data set [1] is 59%. The Papp was 5.2 ×10⁻⁶ cm/s in data set [2], 0.03 ×10⁻⁶ cm/s in data set [3] and 0.02 ×10⁻⁶ cm/s in data set [4].
In turn, `O=C(O)c1cc(/N=N/c2ccc(S(=O)(=O)Nc3ccccn3)cc2)ccc1O` [SULFASALAZINE] came in with a Fa in data set [1] of 12%. The Papp is 9.6 ×10⁻⁶ cm/s in data set [2] and 0.028 cm/s · 10E6 in data set [5].
In turn, `O=c1[nH]cnc2c1ncn2[C@H]1CC[C@@H](CO)O1` [DIDANOSINE] displayed a Fa in data set [1] of 42%. For the same compound, the Papp is 14 ×10⁻⁶ cm/s in data set [2], 0.25 ×10⁻⁶ cm/s in data set [3] and 0.099 ×10⁻⁶ cm/s in data set [4].
`CC(C)(C)NCC(O)COc1cccc2c1C[C@H](O)[C@H](O)C2` (some centres not stated) [NADOLOL] returned a Fa in data set [1] of 30%. Further, the Papp came to 14 ×10⁻⁶ cm/s in data set [2], 0.28 ×10⁻⁶ cm/s in data set [3] and 0.032 ×10⁻⁶ cm/s in data set [4].
The matching figures for `O=P(O)(O)C(Cl)(Cl)P(=O)(O)O` [CLODRONIC ACID]: 3%, 4.5 ×10⁻⁶ cm/s, 0.059 ×10⁻⁶ cm/s and 12 ×10⁻⁶ cm/s.
Take `CN(C)C(=N)N=C(N)N` [METFORMIN]: the figures for the Papp in data set [2], in data set [3] and in data set [4] were 20 ×10⁻⁶ cm/s, 0.66 ×10⁻⁶ cm/s and 0.51 ×10⁻⁶ cm/s, respectively.
For the compound `O=C1c2c(O)ccc(O)c2C(=O)c2c(NCCNCCO)ccc(NCCNCCO)c21` [MITOXANTRONE], the figures for the Papp in data set [2], in data set [3] and in data set [4] were 7.3 ×10⁻⁶ cm/s, 2.3 ×10⁻⁶ cm/s and 0.74 ×10⁻⁶ cm/s, respectively.
Compound `O=C(O)P(=O)(O)O` [FOSCARNET] displayed a Fa in data set [1] of 17%. The Papp in data set [2] was found to be 9.5 ×10⁻⁶ cm/s; in data set [3], 0.043 ×10⁻⁶ cm/s; in data set [4], 0.36 ×10⁻⁶ cm/s.
With `Nc1nc(=O)c2ncn([C@@H]3C[C@H](CO)[C@H]3CO)c2[nH]1` [LOBUCAVIR], the Fa in data set [1] turned out to be 50%. The Papp is 14 ×10⁻⁶ cm/s in data set [2], 0.88 ×10⁻⁶ cm/s in data set [3] and 0.057 ×10⁻⁶ cm/s in data set [4].
Regarding `CC(C)(C)NCC(O)c1cc(O)cc(O)c1` (configuration not stated) [TERBUTALINE], in data set [1], the Fa turned out to be 73%. Further, the Papp in data set [2] was found to be 41 ×10⁻⁶ cm/s; in data set [3], 0.23 ×10⁻⁶ cm/s; in data set [4], 0.96 ×10⁻⁶ cm/s.
For the compound `OC[C@H]1O[C@@H](O[C@@H]2[C@@H](CO)O[C@](O)(CO)[C@H]2O)[C@H](O)[C@@H](O)[C@H]1O` [LACTULOSE], the Fa in data set [1] amounted to 1%. Further, the Papp in data set [2] stood at 8.9 ×10⁻⁶ cm/s; in data set [4], 0.081 ×10⁻⁶ cm/s.
In data set [1], `OC[C@H]1O[C@H](OC[C@H]2O[C@H](O[C@]3(CO)O[C@H](CO)[C@@H](O)[C@@H]3O)[C@H](O)[C@@H](O)[C@@H]2O)[C@H](O)[C@@H](O)[C@H]1O` [RAFFINOSE] had a Fa of 0%. The Papp in data set [2] was 5.9 ×10⁻⁶ cm/s; in data set [4], 0.051 ×10⁻⁶ cm/s.
With `CC(C)NCC(O)COc1cccc2[nH]ccc12` (configuration not stated) [PINDOLOL], the Papp in data set [2] is 67 ×10⁻⁶ cm/s; in data set [4] it was 0.73 ×10⁻⁶ cm/s.
`Cc1cc(=O)n(-c2ccccc2)n1C` [ANTIPYRINE]: the results for the Papp in data set [2] and in data set [4] were 250 ×10⁻⁶ cm/s and 11 ×10⁻⁶ cm/s, respectively.
With `C=CCc1ccccc1OCC(O)CNC(C)C` (configuration not stated) [ALPRENOLOL], the Papp was 290 ×10⁻⁶ cm/s in data set [2] and 160 ×10⁻⁶ cm/s in data set [4].
For the compound `Cc1ccccc1N1C(=O)c2cc(S(N)(=O)=O)c(Cl)cc2NC1C` (configuration not stated) [METOLAZONE], the Fa in data set [1] stood at 64%. Besides, the Papp in data set [2] came out at 14 ×10⁻⁶ cm/s; in data set [3] it was 4.3 ×10⁻⁶ cm/s; in data set [4], 1.1 ×10⁻⁶ cm/s.
For the compound `CN(CC(=O)O)C(=O)CN` [GLYCYLSARCOSINE] (HELM PEPTIDE1{G.[Sar]}$$$$V2.0), in data set [1], the Fa is 100%. The Papp in data set [2] was found to be 11 ×10⁻⁶ cm/s; in data set [3], 0.5 ×10⁻⁶ cm/s; in data set [4] it was 0.25 ×10⁻⁶ cm/s.
`CN1CC(=O)NC1=N` [CREATININE]: the Fa in data set [1] was 70%. For the same compound, the Papp in data set [2] is 21 ×10⁻⁶ cm/s; in data set [3], 1.2 ×10⁻⁶ cm/s; in data set [4] it was 0.12 ×10⁻⁶ cm/s.
Compound `Nc1nc(O)c2ncn(COC(CO)CO)c2n1` [GANCICLOVIR] came in with a Fa in data set [1] of 5%.
As for `CN/C(=N/CCSCc1nc[nH]c1C)NC#N` [CIMETIDINE], the Fa in data set [1] amounted to 80%. Further, the Papp in data set [2] came to 39 ×10⁻⁶ cm/s; in data set [3], 0.67 ×10⁻⁶ cm/s; in data set [4] it was 0.085 ×10⁻⁶ cm/s.
The matching figures for `C[C@H]1O[C@@H](O[C@H]2[C@@H](O)C[C@H](O[C@H]3[C@@H](O)C[C@H](O[C@H]4CC[C@@]5(C)[C@H](CC[C@@H]6[C@@H]5C[C@@H](O)[C@]5(C)[C@@H](C7=CC(=O)OC7)CC[C@]65O)C4)O[C@@H]3C)O[C@@H]2C)C[C@H](O)[C@@H]1O` [DIGOXIN]: 81%, 6.7 ×10⁻⁶ cm/s, 1.3 ×10⁻⁶ cm/s and 0.12 ×10⁻⁶ cm/s.
The matching figures for `CC(C)[C@H](N)C(=O)OCCOCn1cnc2c(=O)[nH]c(N)nc21` [VALACYCLOVIR]: 36%, 35 ×10⁻⁶ cm/s, 2.3 ×10⁻⁶ cm/s and 0.39 ×10⁻⁶ cm/s.
